Bioassay records: PubChem, several laboratories
Only some compounds are listed: those with a hit (about 12% of all), similar ones and a draw of the others.
Lmaj promast = Leishmania major promastigote growth inhibition, primary screen | inhibition, % at 10 µM | AID 1063, 2008 | Leishmania major promastigotes, resazurin fluorescence viability | 200,000 tested, 9% active; in the data active means inhibition above about 50%;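 further: promastigotes grown with compound for 44 hours at 28 °C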
Cl transport mod = KCC2 cotransporter modulators, thallium flux, primary screen, cell-based, HEK293 KCC2, FluoZin-2 fluorescence, MLSMR; B-score of Tl+ flux slope (higher = more flux/activation; lower = inhibition) at 10 µM; Solute carrier family 12 member 5 (Homo sapiens), Q9H2X9; KCC2 cells, thallium flux FluoZin-2 fluorescence; 190,000 tested, 2.2% active;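 active means thallium flux slope and its plate-corrected score both differing from the plate sample mean at a set confidence after two filtering rounds, in either direction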;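 further: slope of fluorescence scaled to starting intensity during 10 to 20 s after thallium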
Target sequence (Q9H2X9 whole entry, looked up): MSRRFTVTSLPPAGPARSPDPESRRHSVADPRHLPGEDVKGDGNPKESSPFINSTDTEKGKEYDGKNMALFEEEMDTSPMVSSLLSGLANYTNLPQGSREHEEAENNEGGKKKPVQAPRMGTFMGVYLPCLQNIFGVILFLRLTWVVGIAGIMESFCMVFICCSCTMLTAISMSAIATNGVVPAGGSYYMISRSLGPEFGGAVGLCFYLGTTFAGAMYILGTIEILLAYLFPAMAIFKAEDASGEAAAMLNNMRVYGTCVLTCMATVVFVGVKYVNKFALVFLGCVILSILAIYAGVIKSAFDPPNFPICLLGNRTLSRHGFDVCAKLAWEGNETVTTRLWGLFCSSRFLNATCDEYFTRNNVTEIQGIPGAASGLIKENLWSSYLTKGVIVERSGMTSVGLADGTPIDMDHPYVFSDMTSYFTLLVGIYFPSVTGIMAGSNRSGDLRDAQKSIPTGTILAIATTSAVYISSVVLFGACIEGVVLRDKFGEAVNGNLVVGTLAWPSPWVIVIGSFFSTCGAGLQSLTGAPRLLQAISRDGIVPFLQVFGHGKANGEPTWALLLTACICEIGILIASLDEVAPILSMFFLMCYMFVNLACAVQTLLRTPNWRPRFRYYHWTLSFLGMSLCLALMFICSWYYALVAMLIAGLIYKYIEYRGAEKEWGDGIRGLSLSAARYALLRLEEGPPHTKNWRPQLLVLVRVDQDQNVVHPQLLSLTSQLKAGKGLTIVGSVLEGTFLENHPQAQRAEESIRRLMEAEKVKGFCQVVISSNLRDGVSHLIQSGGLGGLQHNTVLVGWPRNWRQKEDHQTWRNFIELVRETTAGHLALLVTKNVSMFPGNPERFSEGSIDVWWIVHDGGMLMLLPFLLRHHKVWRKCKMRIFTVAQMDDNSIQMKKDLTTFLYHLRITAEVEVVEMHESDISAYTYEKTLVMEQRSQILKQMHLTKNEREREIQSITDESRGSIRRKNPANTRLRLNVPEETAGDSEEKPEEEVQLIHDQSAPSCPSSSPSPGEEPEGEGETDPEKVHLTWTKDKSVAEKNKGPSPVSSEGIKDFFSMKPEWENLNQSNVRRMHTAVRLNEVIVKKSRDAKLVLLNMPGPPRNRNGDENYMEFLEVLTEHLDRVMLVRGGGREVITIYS
Diaph inh CS = diaphorase inhibitors and chemical oxidizers, primary screen, counter-screen for diaphorase-coupled primary assays, biochemical, uHTS, resorufin fluorescence | inhibition, % at 20 µM | diaphorase resazurin-to-resorufin fluorescence, NADH, 16 min; bacterial (C. kluyveri) enzyme, not human | 190,000 tested, 0.69% active;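 active means primary screen inhibition at 20 µM above a set limit, cut at about 50% in these data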
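System: Bacterial diaphorase enzyme (C. kluyveri) | Incubation: 16-min room-temperature incubation before reading | Benchmarks: No-NADH positive control and DMSO neutral control | Measured by: Resorufin fluorescence 544/590 nm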
Diaph act CS = compounds boosting diaphorase resazurin reduction – biochemical, uHTS, resorufin fluorescence, counter-screen for diaphorase-coupled primary assays, primary screen; Diaphorase/resazurin coupled assay, 16 min; stronger effect = higher value; 1 = vehicle wells, 0 = NADH-free wells; activation factor at 20 µM; 190,000 tested, 0.005% active;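 active means diaphorase activity raised at least twofold by the compound at 20 µM; inactive means activation factor below 2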
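test system = bacterial diaphorase enzyme (C. kluyveri) | quantity = enzyme 0.07 U/mL final | reagent = NADH substrate 0.114 mM plus resazurin dye 0.1 mM, final | incubation = 16 min enzyme reaction, ambient temperature | buffer or medium = HEPES pH 7.4 buffer with MgCl2 and Tween 20 | signal = fluorescence of resorufin, 544 nm excitation, 590 nm emission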
WT yeast gro inh = growth inhibition of WT strain, primary screen, mitochondrial fusion inhibitor project, WT and mutant strains, chemical genetic. mitochondrial fusion phenotypic screen. inhibition, % at 10 µM. 190,000 tested, 2.1% active. AID 1362, 2008; in the data active means inhibition above about 58%; tested in S. cerevisiae
ROMK mod = ROMK potassium channel modulators, primary screen, cell-based, thallium flux, MLSMR library. AID 1918, 2009. ATP-sensitive inward rectifier potassium channel 1 (Homo sapiens), P48048. Tet-inducible ROMK, thallium flux fluorescence; actives lie on both sides. B-score at 10 µM. 130,000 tested, 2% active;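 active means signal ratio slope over the read window, or its plate-corrected B-score, at least 3 SD from the plate mean, either direction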;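 further: B-score of the F/F0 ratio slope over 7 to 12 s after thallium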
Of the large screens only hits and unclear results are named; the others gave an inactive call.

CC(C(=O)Nc1cccnc1)c1ccc([N+](=O)[O-])cc1 (stereo not given)	none
O=c1c2ccccc2nnn1COc1ccc(Cl)cc1Br	none
O=C(NNC(=O)c1cccnc1)NC1CCCCC1	none
CC1(CCc2ccccc2)NC(=S)N(c2ccc(Cl)cc2)N1 (stereo not given)	WT yeast gro inh 59
CC(C)(C)n1nnnc1C(c1cccnc1)N1CCN(C2CCCCC2)CC1 (stereo not given)	none (no result: ROMK mod)
O=C(COC(=O)c1cc(S(=O)(=O)N2CCc3ccccc3C2)ccc1Cl)NCc1ccco1	Diaph inh CS 52 (no result: Cl transport mod)
Cc1cc(OC(F)F)ccc1NC(=O)Nc1ccc([N+](=O)[O-])cc1	none (no result: ROMK mod)
CCCCN(C)CCCNC(=O)c1cn(CC)c2ccc(S(=O)(=O)N3CCc4ccccc4C3)cc2c1=O	Lmaj promast 99
O=C(c1cccc2ccccc12)N1CCN(c2ccc([N+](=O)[O-])c(NCc3ccco3)c2)CC1	Lmaj promast 55
CC(C)(C)n1nnnc1C(c1cccs1)N1CCN(Cc2ccccc2)CC1 (stereo not given)	none (no result: ROMK mod)
NC(=O)Cn1nnc(-c2ccccc2NC(=O)c2cnccn2)n1	none
CCCC(=O)Nc1sc2c(c1C#N)CCCC2	none
Cc1[nH]c2ccccc2c1CN1CCC(CO)(Cc2ccccc2)CC1	none
CCc1ccc(S(=O)(=O)/N=C2\C=CC(=O)c3ccccc32)cc1	Lmaj promast 93 (no result: ROMK mod)
COc1ccc(OCCC(=O)NC2=NCCS2)cc1	none (no result: ROMK mod)
c1ccc(N2CCN(c3nc(-c4ccccn4)nc4ccccc34)CC2)cc1	Lmaj promast 100
c1ccc2c(c1)c1ccccc1n1c(-c3ccc4c(c3)OCO4)nnc21	none (no result: Cl transport mod, ROMK mod)
Cn1c(=O)c(=O)n(C)c2cc(S(=O)(=O)Nc3ccc(OC(F)(F)F)cc3)ccc21	Lmaj promast 99.3 (no result: Cl transport mod)
CCCCNCCCCOc1ccccc1	Lmaj promast 87.9
CNC(=S)N(Cc1cccs1)Cc1cc2cc(OC)c(OC)cc2[nH]c1=O	Lmaj promast 62
CCc1ccc(NC(=O)C(=O)NNC(=O)COc2cccc(OC)c2)cc1	Cl transport mod 18, ROMK mod 2.8
CCc1cccc(C)c1NC(=O)CNCc1ccccc1	none (no result: ROMK mod)
On1nnc2ccc3ccccc3c21	none
S=C1SCN(Cc2ccccn2)CN1Cc1ccco1	Lmaj promast 80 (no result: ROMK mod)
Cc1noc2ncnc(Oc3ccccc3Cl)c12	none
O=C(Oc1ccc(=O)n(-c2ccccc2)n1)c1ccc(Cl)cc1	none (no result: ROMK mod)
Cc1cccc(NC(=S)N2CCC(N(C)CC3CCCO3)CC2)c1C (stereo not given)	Lmaj promast 82 (no result: ROMK mod)
CNCc1c(OCc2ccccc2F)ccc2ccccc12	Lmaj promast 56
Cc1cccc(N(Cc2ccccc2)C(=O)CCl)c1	Lmaj promast 81.5
CCCCCn1c(SCCc2ccccc2)nc2c1c(=O)[nH]c(=O)n2C	none (no result: ROMK mod)
O=C(CCNS(=O)(=O)c1ccc(Br)s1)NCc1ccc2c(c1)OCO2	none
Cc1ccc(-n2c(SCc3ccc([N+](=O)[O-])cc3)nc3ccccc3c2=O)cc1	none (no result: Cl transport mod, ROMK mod)
CCOc1ccccc1NC(=O)CCCN1C(=S)NC(C)(C)CC1C (stereo not given)	Lmaj promast 52
Cc1ccc(-n2cc(C(=O)c3ccc(N4CCN(C)CC4)cc3)nn2)cc1Cl	Lmaj promast 100.5
CCN(CC)CCCn1c(C)cc2c(c1=O)C(c1cccc(Cl)c1)C(C#N)=C(N)O2 (stereo not given)	Lmaj promast 66.5, WT yeast gro inh 73.5
CN(C)S(=O)(=O)c1cccc(C(=O)Nc2ccccc2Cl)c1	none
O=C(c1ccc(F)cc1)N(C(=O)c1ccc(F)cc1)c1ncccn1	none
COc1ccccc1NC(=O)N(Cc1ccc2c(c1)OCO2)Cc1nc2ccccc2c(=O)[nH]1	none
COc1ccc(C2C(C(=O)OC3CCCCC3)=C(C)Nc3nnnn32)c(OC)c1OC (stereo not given)	Lmaj promast 91.4
CC(C)n1nnnc1-c1ccc(Cl)cc1	none
FC(F)(F)Oc1ccc(NC(=S)Nc2ccccc2N2CCOCC2)cc1	none (no result: Lmaj promast, Diaph inh CS, Diaph act CS, WT yeast gro inh, ROMK mod)
Cc1cc2cc(CN(Cc3ccco3)S(=O)(=O)c3c(C)ccc4nsnc34)c(=O)[nH]c2cc1C	Lmaj promast 76 (no result: ROMK mod)
COc1ccc(CNC(=O)c2c([S-])n(-c3ccc(C)cc3)c3cccc[n+]23)cc1	none
CC(=O)c1ccc(N(C(=O)Cn2nnc3ccccc32)C(C(=O)NC2CCCCC2)c2cn(C)nc2C)cc1 (stereo not given)	none (no result: ROMK mod)
Cc1nn(Cc2cccc(C(=O)NN)c2)c(C)c1Cl	none (no result: Lmaj promast, Diaph inh CS, Diaph act CS, WT yeast gro inh, ROMK mod)
CN(C)c1ccc(O)c2c1CC1CC3[C@@H](N(C)C)C(=O)C(C(N)=O)=C(O)[C@]3(O)C(=O)C1=C2O (stereo not given in full)	Lmaj promast 83, WT yeast gro inh 60 (no result: ROMK mod)
C/C(=N\O)c1ccc2c3c([nH]c2c1)CCCC3	WT yeast gro inh 73.8 (no result: Cl transport mod, ROMK mod)
Cc1ccccc1-c1nnc(NC(=O)CSc2nc3ccccc3s2)s1	none
CN(C)c1ccc(/C(=N\O)c2ccccc2)cc1	none (no result: ROMK mod)
CCOc1ccc(/C=N/OCC(=O)Nc2cc(C)on2)cc1	Lmaj promast 60 (no result: ROMK mod)
O=C(c1cccc(F)c1)N1CCN(c2cc(N3CCCCC3)c(F)cc2[N+](=O)[O-])CC1	WT yeast gro inh 61 (no result: Cl transport mod, ROMK mod)
Cn1c(-c2ccc3c(c2)OCO3)cnc1NCc1ccc(Cl)cc1	Lmaj promast 92.1 (no result: Cl transport mod, ROMK mod)
O=C(c1ccc(Br)s1)N1CCN(Cc2ccc3c(c2)OCO3)CC1	Lmaj promast 82 (no result: ROMK mod)
CCN(CC)CCOCCOc1cc(C)c(Cl)c(C)c1	Lmaj promast 99
COc1ccccc1N1CCN(C(=O)/C=C/c2ccc(C)cc2)CC1	Lmaj promast 54.5
COc1cc2cc(CN(Cc3cccs3)C(=S)Nc3ccc(C)cc3)c(=O)[nH]c2cc1OC	Lmaj promast 98
COCCCNCCOCCOc1ccccc1-c1ccccc1	none
O=C(Nc1cnn(Cc2ccc(Cl)c(Cl)c2)c1)C12CC3CC(CC(C3)C1)C2	none (no result: ROMK mod)
CCN1CCc2c(sc(NC(=O)Nc3ccc(Cl)c(Cl)c3)c2C(N)=O)C1	WT yeast gro inh 77.2 (no result: ROMK mod)
COC(=O)c1cc(=O)n(-c2ccc(F)cc2)c(=Nc2ccc(F)cc2)s1	Lmaj promast 92
